Entries after “also recorded” stand apart in the source; their conditions may differ. Read-outs that look alike come from different tables or passages of the source. Square brackets hold non-standard residues; d marks the D form. Peptide text beside a SMILES is read from it. Orn(N5-OH,N5-Ac) = CC(=O)N(O)CCC[C@H](N)C(=O)O
Experiments:
apo-FbpABp [1] = target: T1, apo-FbpABp (Bordetella pertussis, UniProt Q7VXW9); format: binding
T1 sequence (Q7VXW9 31-349): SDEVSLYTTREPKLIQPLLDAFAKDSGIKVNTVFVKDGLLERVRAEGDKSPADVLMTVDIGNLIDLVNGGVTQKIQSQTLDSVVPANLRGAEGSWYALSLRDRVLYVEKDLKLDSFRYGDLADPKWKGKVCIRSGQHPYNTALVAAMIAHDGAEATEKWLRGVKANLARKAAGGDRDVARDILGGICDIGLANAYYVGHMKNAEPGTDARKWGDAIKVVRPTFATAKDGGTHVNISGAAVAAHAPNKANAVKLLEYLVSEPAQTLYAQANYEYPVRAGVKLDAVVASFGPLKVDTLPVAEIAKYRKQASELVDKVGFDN

apo-FbpABp [2] = target: T1, apo-FbpABp; assay: UV-vis spectral difference experiment between apo-DFB and apo-FbpABp; format: binding; details: results not shown
FbpABp = format: binding, Bordetella pertussis; details: absence of a suitable synergistic anion
In short: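 Recombinant B. pertussis FbpA was made periplasmically in B. bronchiseptica ΔfbpA grown in iron-depleted Stainer–Scholte medium at 35 °C, then osmotic-shock extracted and DEAE-purified. Apo-protein took 50 equiv carbonate/oxalate (30 min) then 10 equiv Fe(ClO4)3 (overnight, 4 °C, filtered), or 10 equiv citrate/NTA then 2 equiv 1:1 Fe-anion. Iron was titrated to maximal CT band, dialysed, then competed against EDTA; pH 6.5 MES/NaCl.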

apo-FbpABp [3] = target: T1, apo-FbpABp; details: pH 6.5, 50 mM MES, 100 mM NaCl; monitored 3 h
[4] = read-out: Kd (apparent Fe3+-siderophore/apo-FbpABp dissociation constant, eq 3), ferric siderophore complex, one-site model, 50 mM MES, 100 mM NaCl, pH 6.5, room temperature

CC(=O)N(O)CCCCCNC(=O)CCC(=O)N(O)CCCCCNC(=O)CCC(=O)N(O)CCCCCN [DFB, desferrioxamine B]
Kd (apo-FbpABp [1]): ~1000 nM | binding of apo-siderophore by apo-FbpABp (apo-FbpABp [2]): not able to bind an apo-siderophore effectively

[Fe+3] [Fe^3+, Ferric iron]
Fe3+ sequestration by FbpABp (FbpABp): No Fe^3+ sequestration was observed

CC(=O)N([O-])CCC[C@@H]1NC(=O)CNC(=O)CNC(=O)CNC(=O)[C@H](CCCN([O-])C(C)=O)NC(=O)[C@H](CCCN([O-])C(C)=O)NC1=O.[Fe+3] [FC, ferrichrome] (cyclo(GGG[Orn(N5-OH,N5-Ac)][Orn(N5-OH,N5-Ac)][Orn(N5-OH,N5-Ac)]))
Kd (apo-FbpABp [1]; [4]): ~1000 nM

O=C(N[C@H]1COC(=O)[C@@H](NC(=O)c2cccc(O)c2O)COC(=O)[C@@H](NC(=O)c2cccc(O)c2O)COC1=O)c1cccc(O)c1O [ENT, enterobactin]
Kd (apo-FbpABp [1]): ~1000 nM | quenching of apo-protein fluorescence emission band by apo-siderophore (apo-FbpABp [1]; apo-siderophore, final protein:apo-siderophore 1:4 (ALC), 1:2 (ENT)): < 16%

O=C1CCC(=O)N(O)CCC(O)CNC(=O)CCC(=O)N(O)CCC(O)CN1 (centres unmarked) [ALC, alcaligin]
Kd (apo-FbpABp [1]; [4]): ~100 nM

ferric-alcaligin [Fe2(ALC)3]
Qmax (maximum % quenching) (apo-FbpABp [1]; ferric siderophore complex, emission 352 nm, excitation 297 nm, pH 6.5): ~80% | blue shift of FbpABp emission band (apo-FbpABp [1]; on addition of ferric siderophore to apo-FbpABp): ~8 nm | Kd (apo-FbpABp [1]; [4]): 130 ± 40 nM | change of ferric siderophore CT band after addition of apo-FbpABp (apo-FbpABp [3]): shift in λmax from 428 nm (CT band for Fe2ALC3) to 410 nm; also recorded: λmax shifted from 428 to 410 nm
